The text below walks through data of publication PMC10084868 (International Journal of Nanomedicine, 2023).

For one data set, the system named is zebrafish haematopoiesis. Kind of data set: Haemoglobin. It is filed as in vivo. The conditions noted are these: zebrafish embryos; F1 starting from 0.4 µg/mL; haemoglobin staining and video. In outline:
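Shield-stage embryos were exposed to the formulation at 0.4 µg/mL and raised to the 20-somite stage, then given 0.003% (final) phenylthiourea to block pigmentation. They were then rinsed and fixed in 4% paraformaldehyde.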

For data set [1] the following is noted: powdered drugs, reported previously; cited from earlier work.
The conditions of data set [2]: humans; cited from earlier work.

For the compound `COc1cc(/C=C/C(=O)CC(=O)/C=C/c2ccc(O)c(OC)c2)ccc1O` [CUR, Curcumin], in the data set with zebrafish haematopoiesis, the “effect on blood circulation / haematopoiesis” value is “did not affect haematopoiesis”. The “dissolution rate (release) of powdered drug” value in data set [1] is given as “less than 20%”. Besides, in data set [2], the “increase of bioavailability of CUR with concomitant PP vs CUR alone” value is 2000%.
With `O=C(/C=C/C=C/c1ccc2c(c1)OCO2)N1CCCCC1` [PP, Piperine], the “effect on blood circulation / haematopoiesis” value in the data set on zebrafish haematopoiesis is recorded as “did not affect haematopoiesis”. For the same compound, the “dissolution rate (release) of powdered drug” value in data set [1] is reported as “less than 20%”.
